Assay [1] has as its system MAC15A. Put plainly: Cytotoxicity against MAC15a cells when the drug is exposed for a time of 1 hr. The assay is classed as functional, cell-based. The note with it: Mus musculus.
A further assay relates to Mus musculus. In words: Inhibitory activity against Plasmodium berghei (ANKA) in mice at a dose of 20 mg/kg for 4 days. Type of assay: functional. The arrangement: scale not given: the % may be the effect or the level left. In outline: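 Peters' 4-day suppressive test. Female BALB/c mice (18-20 g) were inoculated iv with 1 × 10⁷ P. berghei ANKA-infected erythrocytes. Drug was given ip in 0.2 mL daily for 4 consecutive days, 5 mice per group, with chloroquine diphosphate as positive control. Blood smears were taken on day 5. % suppression of parasitemia was calculated against untreated infected controls for each dose.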

The subject of assay [2] is A549. Put plainly: Cytotoxicity against A549 cells when the drug is exposed for a time of 1 hr. The assay is classed as functional, cell-based. The settings on record: Homo sapiens, A549, 1 h.
The test system of assay [3] is Plasmodium falciparum. In words: In vitro inhibitory activity against chloroquine-sensitive Plasmodium falciparum HB3.
The subject of assay [4] is MAC15A. Put plainly: Cytotoxicity against MAC15a cells when the drug is exposed for a time of 96 hr. Type of assay: functional, cell-based. The note with it: Mus musculus.
The test system of assay [5] is A549. In words: Cytotoxicity against A549 cells when the drug is exposed for a time of 96 hrs. The assay is classed as functional, cell-based. The note with it: Homo sapiens, A549, 96 h.
For assay [6], the system named is DLD-1. In words: Cytotoxicity against DLD-1 cells when the drug is exposed for a time of 1 hr. Type of assay: functional, cell-based. The settings on record: Homo sapiens, DLD-1, 1 h.
Assay [7] has as its system Plasmodium falciparum. Put plainly: In vitro inhibitory activity against chloroquine-resistant Plasmodium falciparum K1. Type of assay: functional, organism-based. In outline: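 Early ring-stage parasites in human A+ erythrocytes, RPMI 1640 with A+ serum and glucose. Twofold serial dilutions in duplicate from DMSO stocks (final DMSO ≤0.5%), 2.5% hematocrit, 1% parasitemia. Incubated 48 h at 37 °C under 93% N2/3% O2/4% CO2. Growth read as parasite lactate dehydrogenase activity (APAD/NBT reagent, 15 min, OD 550 nm). IC50 by linear regression, at least three separate determinations.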

The test system of assay [8] is DLD-1. Put plainly: Cytotoxicity against DLD-1 cells when the drug is exposed for a time of 96 hrS. Type of assay: functional, cell-based. The settings on record: Homo sapiens, DLD-1, 96 h.
Assay [9] has as its target T1, Histidine-rich protein PFHRP-II (Plasmodium falciparum) (UniProt P05227).
T1 sequence (whole entry): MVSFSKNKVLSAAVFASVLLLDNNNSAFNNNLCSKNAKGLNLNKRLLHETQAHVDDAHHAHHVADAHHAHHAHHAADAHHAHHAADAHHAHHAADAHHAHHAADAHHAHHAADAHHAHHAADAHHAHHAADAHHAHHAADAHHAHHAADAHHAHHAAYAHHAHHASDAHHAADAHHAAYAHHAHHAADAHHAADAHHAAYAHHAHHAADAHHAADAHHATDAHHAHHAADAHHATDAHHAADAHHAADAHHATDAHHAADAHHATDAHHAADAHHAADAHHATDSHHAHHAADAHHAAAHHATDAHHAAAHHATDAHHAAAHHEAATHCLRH
In words: Inhibition of beta-hematin formation; Yes. The assay is classed as functional.

Assay [10] concerns the target T1, Histidine-rich protein PFHRP-II (Plasmodium falciparum). In words: Inhibition of beta-hematin formation; No. Type of assay: functional.

For orientation: IC50 means the concentration that gives 50% inhibition.

Each structure is given as a SMILES string. Where “and” joins values, the source holds several entries; their conditions need not be identical. Identical values can stand only once.

Turning to `CC(=O)Nc1ccc2[n-]c3cc4ccccc4[n+](C)c3c2c1`, the IC50 in the assay on MAC15A [1] was above 100 µM; in the assay on A549 [2], above 100 µM; with Plasmodium falciparum [3], 0.47 µM; in the assay on MAC15A [4] it was 15.5 µM; in the assay with A549 [5] it was 5.04 µM; in the assay with DLD-1 [6], above 100 µM. In addition, the IC50 came to 0.52 µM in the assay with Plasmodium falciparum [7] and 20.4 µM in the assay on DLD-1 [8]. The Activity in the assay on Mus musculus is 13.3% and 14.7%.

Consider `CCN(CC)CCCC(C)Nc1ccnc2cc(Cl)ccc12.O=P(O)(O)O.O=P(O)(O)O` (centres undefined) [CHLOROQUINE PHOSPHATE], for which, in assay [9], the “beta-hematin formation inhibition (yes/no)” value was “Inhibition”.

In the case of `C[n+]1c2ccccc2cc2[n-]c3c([N+](=O)[O-])cccc3c21`, the IC50 in the assay on MAC15A [1] was above 100 µM; in the assay with A549 [2], above 100 µM; in the assay with Plasmodium falciparum [3], 4.14 µM; with DLD-1 [6], above 100 µM; with Plasmodium falciparum [7], 6.92 µM. Also, in the assay with Mus musculus, the Activity was 11.9% and 23.5%.

On to `c1ccc2nc3c(cc2c1)[nH]c1ccccc13` [QUINDOLINE], for which the inhibition result in [10] is “No inhibition”. The compound further gave a concentration for half-maximal inhibition (IC50) with Plasmodium falciparum [7] above 100 µM.

Turning to `O=C(O)c1c2nc3ccccc3c-2[nH]c2ccccc12`, the inhibition result in [10] is “No inhibition”. This compound showed a half-maximal inhibitory concentration (IC50) in the assay on Plasmodium falciparum [7] above 100 µM.

In the case of `C[n+]1c2ccccc2cc2[nH]c3ccccc3c21` [CRYPTOLEPTINE IODIDE], the IC50 in the assay with MAC15A [1] was determined as 67.2 µM; in the assay with A549 [2], 61.4 µM; with MAC15A [4], 9.65 µM; in the assay with A549 [5], 0.55 µM; in the assay with DLD-1 [6], 93 µM; in the assay with Plasmodium falciparum [7], 0.44 µM. Inhibition in the assay on DLD-1 [8] was half-maximal at 1.44 µM (IC50). The inhibition result in assay [9] is “Inhibition”.

As to `C[n+]1c2ccccc2cc2[n-]c3c([N+](=O)[O-])cc([N+](=O)[O-])cc3c21`, the half-inhibitory concentration (IC50) is 28.5 µM in the assay on MAC15A [1]; above 100 µM in the assay with A549 [2]; 0.45 µM in the assay with Plasmodium falciparum [3]; above 100 µM with DLD-1 [6]; 0.65 µM in the assay with Plasmodium falciparum [7]. In addition, the Activity in the assay on Mus musculus is 20.3% and 30.2%. Also, the “beta-hematin formation inhibition (yes/no)” value in [9] is given as “Inhibition”.

Turning to `C[n+]1c2ccccc2c(Cl)c2[nH]c3cc(Cl)ccc3c21`, the IC50 was found to be 14.4 µM in the assay with MAC15A [1] and 27 µM in the assay with Plasmodium falciparum [7].

As to `C[n+]1c2ccccc2c(Cl)c2[nH]c3ccccc3c21`, the IC50 in the assay with MAC15A [1] was 30.5 µM; with Plasmodium falciparum [3] it was 1.67 µM; with Plasmodium falciparum [7], 0.24 µM.

Regarding `C[n+]1c2ccccc2cc2[n-]c3ccc([N+](=O)[O-])cc3c21`, the IC50 in the assay with MAC15A [1] was 35.4 µM; with A549 [2] it was 35.6 µM; in the assay with Plasmodium falciparum [3] it was 0.14 µM; in the assay on DLD-1 [6], 48.9 µM; with Plasmodium falciparum [7] it was 0.65 µM. In addition, the “beta-hematin formation inhibition (yes/no)” value in assay [9] is given as “Inhibition”.

As for `C[n+]1c2ccc(Br)cc2cc2[nH]c3ccccc3c21.[I-]`, the half-maximal inhibitory concentration (IC50) was above 100 µM in the assay with MAC15A [1]; above 100 µM in the assay on A549 [2]; 0.45 µM with Plasmodium falciparum [3]; 5.79 µM in the assay on MAC15A [4]; 2.07 µM in the assay with A549 [5]; above 100 µM in the assay on DLD-1 [6]. In addition, the IC50 with Plasmodium falciparum [7] worked out at 0.26 µM; with DLD-1 [8], 2.29 µM. Moreover, in [9], the “beta-hematin formation inhibition (yes/no)” value is on record as “Inhibition”.

Consider `C[n+]1c2ccccc2cc2[nH]c3ccc(Br)cc3c21.[I-]`, for which the IC50 is 66.2 µM in the assay on MAC15A [1], 0.19 µM with Plasmodium falciparum [3] and 0.26 µM in the assay with Plasmodium falciparum [7]. The “beta-hematin formation inhibition (yes/no)” value in [9] is on record as “Inhibition”.

Consider `C[n+]1c2ccc(Br)cc2c(Cl)c2[nH]c3ccccc3c21`, for which, in the assay with Plasmodium falciparum [7], the IC50 was 4.75 µM.

Consider `C[n+]1c2ccc(Br)cc2cc2[nH]c3ccc(Br)cc3c21.[I-]`, for which, in [9], the “beta-hematin formation inhibition (yes/no)” value is given as “Inhibition”. In addition, the IC50 worked out at 0.026 µM with Plasmodium falciparum [3], 6.04 µM in the assay with MAC15A [4] and 0.049 µM in the assay with Plasmodium falciparum [7].

As for `C[n+]1c2ccccc2c(Cl)c2[nH]c3ccc(Cl)cc3c21`, in the assay with Plasmodium falciparum [7], it took 7.62 µM to reach half-maximal inhibition (IC50).

Regarding `C[n+]1c2ccccc2c(Cl)c2[nH]c3cc(Br)ccc3c21`, the IC50 in the assay with MAC15A [1] was determined as 23.1 µM; in the assay with Plasmodium falciparum [7], 7.18 µM.

For `NC(=O)c1c2nc3ccccc3c-2[nH]c2ccccc12`, the inhibition entry in assay [10] was “No inhibition”. In the assay on Plasmodium falciparum [7], the half-maximal inhibitory concentration (IC50) is above 100 µM.

The values are drawn from ChEMBL document CHEMBL1134600, “Synthesis and evaluation of cryptolepine analogues for their potential as new antimalarial agents” (J Med Chem, 2001).
